Cneo AK release: Cryptococcus neoformans cell lysis inducers, primary screen, AK release luminescence, single concentration. C. neoformans lysis, adenylate kinase release luminescence, 4 h; normalised: neutral wells 0, clomiphene wells 100. lysis activity, % at 15 µM. 0.2% of 360,000 active. AID 651654, 2012;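 active means mean lysis activity across replicates of at least 80%, whatever share of replicates individually reach that level; inactive means mean lysis activity below 80%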
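Test system: log-phase Cryptococcus neoformans yeast cells; Quantity: yeast cell density of 5 × 10^6 cells/mL; Buffer or medium: YPD; Doses: single compound concentration per well; Timing: 4 h at 37 °C static, read 1 h later; Measured by: AK luminescence; Read-out basis: lysis from increased AK signal; Control set: Clomiphene as positive control.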
Statin myotox sup: suppressors of statin myotoxicity in C2C12 myotubes, primary screen, cell-based, single point, plate reader | C2C12 myotubes + simvastatin, ATP luminescence, 48 h; scaled: DMSO 0, geranylgeraniol control 100 | rescue of ATP level, % at 7.49 µM | 0.78% of 330,000 active;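 active means mean ATP rescue above about 67%, or every replicate alone reaching that limit, limit read from the data, passing the limit was not always enough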;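 further: myotubes were challenged with 10 µM simvastatin during compound exposure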
Efflux pump mplx: inhibitors of Candida efflux pumps in yeast, primary screen, S. cerevisiae, Nile Red, multiplex; S. cerevisiae Candida pump triplex; inhibition, % at 10 µM; 0.44% of 330,000 active; AID 485275, 2010;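 active means plate passing quality check with inhibition over a set limit, or well fluorescence over plate mean plus 4 SD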;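 further: Nile Red retained in pooled yeast measured as flow cytometry median fluorescence; 0% = buffer negative control and 100% = Enniatin B positive control; higher means more Nile Red kept so more efflux inhibition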
SUMO Mot1 rescue: yeast Mot1-301 growth rescue at high temperature, primary screen, SUMOylation pathway inhibitor project, S. cerevisiae, ATP luminescence, 38.5C. S. cerevisiae Mot1-301 growth rescue; percent above DMSO median, 100 means doubled. 1% of 320,000 active. AID 2716, 2010. growth rescue, % at 18.8 µM;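 active means every valid replicate shows activation above 250% relative to neutral control wells; inactive means the rest, any valid replicate at or below 250%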;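 further: OY570 slx delta 5 strain wells were the positive control but not used for scaling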
Yeast Mot1 SUMO: growth restoration of Mot1-301 yeast on galactose, dose response, SUMO pathway inhibitor project, whole organism, S. cerevisiae, ATP luminescence, cherry-picked samples. shares compounds with SUMO Mot1 rescue. growth activity, percent, % at 42 µM. 2,300 tested, under 10 active. S. cerevisiae Mot1-301 galactose growth, 24 h; -100 = growth of slx-deleted rescue strain;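 active means Signal drops as the depositor expects, and the fitted half-maximal dose is no more than ten times the top valid tested dose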;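 further: more negative values mean stronger growth rescue toward the control strain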
An asterisk follows results filed as active; · = no result given; + = active, no number; [ ] = remark or other dose. Sampled rows, rich in hits. Any-hit rate of the full collection: about 1.8%.

SMILES	Cneo AK release	Statin myotox sup	Efflux pump mplx	SUMO Mot1 rescue	Yeast Mot1 SUMO
O=C(COC(=O)c1ccc(S(=O)(=O)C(F)F)cc1)NC(=O)NC1CCCCC1	0	-1	0	5	·
OC1CN=C2CCCc3c2n(c2ccc(Cl)cc32)C1 (centres undefined)	1	-5	0	368*	0
COc1ccccc1CNC(=S)NCCc1ccccc1	0	-21	0	-13	·
CC(C)NC(=O)N(C)C[C@H]1Oc2ccc(NC(=O)Nc3ccc(F)cc3)cc2C(=O)N([C@H](C)CO)C[C@@H]1C	-2	13	·	·	·
CCN(C(=O)COC(=O)c1cc([N+](=O)[O-])ccc1N1CCOCC1)C1CCCCC1	0	-25	0	538*	1
Cc1ccc(-c2c[n+](CC(=O)Nc3c(C)cccc3C)c3n2CCC3)cc1	2	·	0	-7	·
Cc1cccc(N2CCN(Cc3ccc(Br)o3)CC2)c1C	5	-7	0	14	·
Cc1nn(-c2cc(N3CCCCC3)ccc2N)c(=O)c2ccccc12	·	-21	0	-12	·
CC1=CC(C)(C)N2C(=O)C3(NCCc4c3[nH]c3ccccc43)c3cc(C)cc1c32 (centres undefined)	-4	·	0	506*	0
CCN(CC)CCNC(=O)Cn1nc(-c2ccccc2)c2ccccc2c1=O	0	18	0	5	·
COc1c2ccoc2nc2c(OC)c(OC[C@@H](O)C(C)(C)O)ccc12	0	2	0	724*	-1
O=C(COC(=O)CC1CC2CCC1C2)Nc1ccccc1Cl (centres undefined)	-2	-7	0	-6	·
Cc1ccc(C2=NN(CC(=O)NCCN(C)C)C(=O)CC2)cc1	-2	0	0	-8	·
Cc1[nH]c(C)c(S(=O)(=O)NCC(C)c2ccccc2)c1C(=O)N1CCCCC1 (centres undefined)	-2	-4	0	497*	0
CCOC(=O)Cn1c(=O)oc2cc(S(=O)(=O)Nc3c(C)cc(C)cc3C)ccc21	-2	1	0	7	·
Cc1cc(=O)n2[nH]c(-c3ccc(F)cc3)nc2n1	-3	·	0	551*	0
O=C(Nc1ncccn1)c1ccc(C(F)(F)F)cc1	·	·	0	438*	-1
COc1ccc(C(=O)N(CCc2ccccc2)Cc2ccccc2)c(OC)n1	·	·	0	658*	0
C=CCN1C(=O)/C(=C\c2ccc(C)cc2)N=C1SCC(=O)NCCC	2	-2	0	+	0
S=c1[nH]nc(-c2ccncc2)n1CC1CCCO1 (centres undefined)	-4	-19	0	-1	·
CCOC(=O)C1CCN(C(=O)/C(C)=C\c2ccccc2)CC1	·	·	1	310	·
CNC(=O)NNC(=O)c1csc(-c2ccc(C(F)(F)F)cc2Cl)n1	1	7	0	381*	0
CC(C)(C)c1ccc(CN(Cc2ccccc2)C(c2ccccn2)c2nnnn2C(C)(C)C)cc1 (centres undefined)	-1	-18	0	505*	0
C[C@@]12C(=O)Nc3cc(Cl)ccc3C(=O)N1[C@H]1c3ccccc3OC[C@@H]1[C@@H]2c1ccccc1	1	7	0	454*	-1
C[C@H]1CCCCO[C@H](CN(C)Cc2ccc3c(c2)OCO3)[C@@H](C)CN([C@@H](C)CO)C(=O)c2cc(NC(=O)Nc3cccc4ccccc34)ccc2O1	1	-385	·	·	·
SMILES	Cneo AK release	Statin myotox sup	Efflux pump mplx	SUMO Mot1 rescue	Yeast Mot1 SUMO
C=CCSC1=C(C#N)C(c2ccc(C(C)C)cc2)CC(=O)N1 (centres undefined)	0	·	0	405*	1
COc1ccc(NC2CC(=O)N(C(C)C)C2=O)cc1 (centres undefined)	0	8	0	507*	0
Cc1ccc(NC(=S)N2CCN(C)CC2)c(C)c1	·	·	0	-5	·
O=C(Nc1cccc(O)c1)C(Cc1ccccc1)N1C(=O)c2cccc3cccc(c23)C1=O (centres undefined)	·	·	0	855*	1
CCCn1c(=S)[nH]c2cc(C(=O)N3CCN(C(=O)OCC)CC3)ccc2c1=O	-4	9	0	-4	·
CC1=C(C(=O)OCCOC(C)C)C(c2cccc3ccccc23)NC(=O)N1 (centres undefined)	3	2	0	-8	·
CCC(=O)N(C)C[C@@H]1Oc2ncc(C#Cc3cccnc3)cc2C(=O)N([C@H](C)CO)C[C@H]1C	9	-12	·	·	·

Assay outcomes from PubChem BioAssay.
